Test results published in ChEMBL document CHEMBL3124896, “Optimization of the lactam side chain of 7-azaindenoisoquinoline topoisomerase I inhibitors and mechanism of action studies in cancer cells” (2014).
Active and inactive are the calls of the source. No cut-off for these calls is given here.

Assays:
DU-145 = assay: Cytotoxicity against human DU145 cells by SRB assay; assay type: functional
SN12C = assay: Cytotoxicity against human SN12C cells by SRB assay; assay type: functional
UACC-62 = assay: Cytotoxicity against human UACC62 cells by SRB assay; assay type: functional
HCT-116 = assay: Cytotoxicity against human HCT116 cells by SRB assay; assay type: functional
HOP-62 = assay: Cytotoxicity against human HOP62 cells by SRB assay; assay type: functional
[1] = molecular target: T1, DNA topoisomerase 1 (Homo sapiens) (UniProt P11387); assay: Inhibition of human recombinant topoisomerase 1 using radiolabeled DNA as substrate at 100 uM after 20 mins by SDS-PAGE
T1 sequence (whole entry): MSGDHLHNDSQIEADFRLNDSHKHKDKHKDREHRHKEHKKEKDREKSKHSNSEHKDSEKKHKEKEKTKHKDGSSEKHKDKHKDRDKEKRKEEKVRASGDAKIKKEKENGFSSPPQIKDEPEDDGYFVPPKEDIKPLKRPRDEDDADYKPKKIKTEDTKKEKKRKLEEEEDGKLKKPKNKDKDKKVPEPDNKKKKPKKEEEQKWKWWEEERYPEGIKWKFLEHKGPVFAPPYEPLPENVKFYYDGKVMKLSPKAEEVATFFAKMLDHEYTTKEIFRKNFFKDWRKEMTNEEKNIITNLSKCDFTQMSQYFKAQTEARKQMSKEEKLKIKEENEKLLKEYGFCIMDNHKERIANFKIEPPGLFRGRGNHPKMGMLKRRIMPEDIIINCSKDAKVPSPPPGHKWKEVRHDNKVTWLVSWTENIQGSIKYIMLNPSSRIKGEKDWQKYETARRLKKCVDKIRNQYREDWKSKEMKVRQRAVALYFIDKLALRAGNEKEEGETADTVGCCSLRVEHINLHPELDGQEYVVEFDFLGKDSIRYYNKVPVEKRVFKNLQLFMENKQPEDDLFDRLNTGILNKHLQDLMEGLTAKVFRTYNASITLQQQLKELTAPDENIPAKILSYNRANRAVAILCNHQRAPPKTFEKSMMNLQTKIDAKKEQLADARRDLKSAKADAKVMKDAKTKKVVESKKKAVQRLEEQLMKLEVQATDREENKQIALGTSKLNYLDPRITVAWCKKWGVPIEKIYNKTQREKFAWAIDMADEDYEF
Procedure, shortened: (§1)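 A 117 bp oligonucleotide was 3′-end-labelled with [α-32P]dGTP by Klenow fill-in. Reactions were stopped with 0.5% SDS and run on 20% denaturing polyacrylamide gels. Cleavage bands were scored visually on a semiquantitative scale.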

[2] = Cytotoxicity against vinblastine-resistant human KBV1 cells after 72 hrs by MTT assay; assay type: functional; settings: KB-V1, 72 h
Procedure, shortened: (§2)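 Cells were seeded 24 h before dosing and exposed continuously for 72 h. Growth was read by colorimetric MTS assay and expressed relative to vehicle-treated controls set at 100. GI50 is the level giving 50% growth inhibition, from at least two independent determinations. HCT116 and siTop1 cells were kept in RPMI 1640/10% FBS with 100 μg/mL hygromycin; RC0.1 in RPMI 1640/10% FBS.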

[3] = Cytotoxicity against human KB 3.1 cells after 72 hrs by MTT assay; assay type: functional; settings: KB 3-1, 72 h; procedure, shortened: as §2
MCF7 = assay: Cytotoxicity against human MCF7 cells by SRB assay; assay type: functional
OVCAR-3 = assay: Cytotoxicity against human OVCAR3 cells by SRB assay; assay type: functional
SF-539 = assay: Cytotoxicity against human SF539 cells by SRB assay; assay type: functional
[4] = molecular target: T1, DNA topoisomerase 1 (Homo sapiens); assay: Inhibition of human recombinant topoisomerase 1 using radiolabeled DNA as substrate at 0.1 to 100 uM after 20 mins by SDS-PAGE
Procedure, shortened: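 Baculovirus-purified human recombinant Top1 with ~2 nM of a 117 bp oligonucleotide, 3′-end-labeled with [α-32P]dGTP by Klenow fill-in. Drugs at 0.1, 1, 10, 100 μM; 25 °C, 20 min. Stopped with 0.5% SDS, run on 20% denaturing PAGE, phosphorimaged. Cleavage bands scored visually against camptothecin standard.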

[5] = molecular target: T1, DNA topoisomerase 1 (Homo sapiens); assay: Inhibition of human recombinant topoisomerase 1 using radiolabeled DNA as substrate after 20 mins by SDS-PAGE; procedure, shortened: as §1
[6] = Resistance ratio of GI50 for human mitoxantrone-resistant H460 cells to GI50 for human H460 cells; assay type: functional
Procedure, shortened: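 Relative resistance = GI50 in the resistant subline divided by GI50 in the parental line. Both GI50s came from 72 h continuous-exposure MTS growth assays, each based on at least two independent determinations.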

[7] = Cytotoxicity against human mitoxantrone-resistant H460 cells after 72 hrs by MTT assay; assay type: functional; settings: NCI-H460, 72 h; procedure, shortened: as §2
[8] = Cytotoxicity against human H460 cells after 72 hrs by MTT assay; assay type: functional; settings: NCI-H460, 72 h; procedure, shortened: as §2
[9] = molecular target: T1, DNA topoisomerase 1 (Homo sapiens); assay: Inhibition of human recombinant topoisomerase 1 in human HCT116 cells assessed as reversal of topoisomerase 1-DNA cleavage complex stabilization at 1 uM incubated for 1 hr followed by compound washout measured after 24 hrs by DNA immunoblotting analysis; assay type: cell-based; settings: HCT-116
Procedure, shortened: (§3)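 10^6 HCT116 cells were treated with 1 μM for 1 h, and for reversal were held in drug-free medium for the set times. Cells were lysed with DNAzol and genomic DNA was isolated and sonicated. Serial dilutions were slot-blotted onto membranes and Top1–DNA complexes detected with the C21 anti-Top1 monoclonal antibody by immunoblotting (ICE method).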

[10] = molecular target: T1, DNA topoisomerase 1 (Homo sapiens); assay: Inhibition of human recombinant topoisomerase 1 in human HCT116 cells assessed as reversal of topoisomerase 1-DNA cleavage complex stabilization at 1 uM incubated for 1 hr followed by compound washout measured up to 6 hrs by DNA immunoblotting analysis; assay type: cell-based; settings: HCT-116; procedure, shortened: as §3
[11] = molecular target: T1, DNA topoisomerase 1 (Homo sapiens); assay: Inhibition of human recombinant topoisomerase 1 in human HCT116 cells assessed as stabilization of topoisomerase 1-DNA cleavage complex at 1 uM after 1 hr by DNA immunoblotting analysis; assay type: cell-based; settings: HCT-116; procedure, shortened: as §3

Compound	GI50 (DU-145) [nM]	GI50 (SN12C) [nM]	GI50 (UACC-62) [nM]	GI50 (HCT-116) [nM]	GI50 (HOP-62) [nM]	GI50 (MCF7) [nM]	GI50 (OVCAR-3) [nM]	GI50 (SF-539) [nM]	other results
COc1cc2c3c(n(C)c(=O)c2cc1OC)-c1cc2c(cc1C3=O)OCO2	37000	68000	4200	35000	1300				inhibition [1]: Active
COc1cccc2c1C(=O)c1c(O)c3c(c(O)c1C2=O)C[C@@](O)(C(=O)CO)C[C@@H]3O[C@H]1C[C@H](N)[C@H](O)[C@H](C)O1 [DOXORUBICIN]									GI50 [2]: > 1000 nM; GI50 [3]: 676 nM
COc1cnc2c(c1)C(=O)c1c-2n(CCCN(C)CCO)c(=O)c2cc([N+](=O)[O-])ccc12	36	39	29	49	28	13	180	34	inhibition [4]: Active
CN(C)CCCn1c2c(c3ccc([N+](=O)[O-])cc3c1=O)C(=O)c1cccnc1-2	1550	1560	3400	486	1940	474	3120	3140	inhibition [5]: Active
COc1cnc2c(c1)C(=O)c1c-2n(CCCNCCO)c(=O)c2cc([N+](=O)[O-])ccc12	< 10	< 10	< 10	< 10	< 10	< 10	35	14	inhibition [4]: Active
CC[C@@]1(O)C(=O)OCc2c1cc1n(c2=O)Cc2cc3c(CN(C)C)c(O)ccc3nc2-1 [TOPOTECAN]									RatioGI50 [6]: >22.39; GI50 [7]: > 1000 nM; GI50 [8]: 44.7 nM; inhibition [9]: Active; inhibition [10]: Active; inhibition [11]: Active
COc1cnc2c(c1)C(=O)c1c-2n(CCCN(C)C)c(=O)c2cc(OC)c(OC)cc12									inhibition [5]: Active
